How the values were obtained:
CCRF-CEM = experiment: Antiproliferative activity against human CCRF-CEM cells assessed as cell growth inhibition at 10 uM incubated for 48 hrs by sulforhodamine B assay relative to control; type: functional
Outline: (§1)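 Single-dose NCI-60 prescreen at 10^-5 M. Cells in RPMI 1640 with 5% FBS and 2 mM L-glutamine, seeded 5,000–40,000 cells/well with 24 h preincubation, then drug exposure for 48 h at 37 °C under 5% CO2. Growth read by SRB staining of TCA-fixed cells at 515 nm against time-zero and untreated controls. Negative growth values denote cell kill.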

K562 = experiment: Antiproliferative activity against human K562 cells assessed as cell growth inhibition at 10 uM incubated for 48 hrs by sulforhodamine B assay relative to control; type: functional
Outline: (§2)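 NCI-60 single-dose screen at 10^-5 M. Cells grown in RPMI 1640 with 5% FBS and 2 mM L-glutamine, plated at 5,000–40,000 cells/well, and preincubated 24 h. Drug (DMSO stock) added and incubated 48 h at 37 °C, 5% CO2. Adherent cells fixed with cold TCA, stained with 0.4% SRB in 1% acetic acid, dye solubilized in 10 mM trizma base, A515 read. Percent growth taken against time-zero and untreated control.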

NCI-H322M = experiment: Antiproliferative activity against human NCI-H322M cells assessed as cell growth inhibition at 10 uM incubated for 48 hrs by sulforhodamine B assay relative to control; type: functional; outline: as §2
Hs-578T = experiment: Antiproliferative activity against human Hs-578T cells assessed as cell growth inhibition at 10 uM incubated for 48 hrs by sulforhodamine B assay relative to control; type: functional; outline: as §2
RPMI-8226 = experiment: Antiproliferative activity against human RPMI-8226 cells assessed as cell growth inhibition at 10 uM incubated for 48 hrs by sulforhodamine B assay relative to control; type: functional; outline: as §2
BT-549 = experiment: Antiproliferative activity against human BT-549 cells assessed as cell growth inhibition at 10 uM incubated for 48 hrs by sulforhodamine B assay relative to control; type: functional; outline: as §1
T47D = experiment: Antiproliferative activity against human T47D cells assessed as cell growth inhibition at 10 uM incubated for 48 hrs by sulforhodamine B assay relative to control; type: functional; outline: as §2
[1] = n-Octanol/phosphate buffer partition coefficient, logP of the compound at pH 7.4 incubated for 85 mins by shake-flask method; type: physicochemical
Outline: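 Octanol–water partition by shake-flask: n-octanol with 0.15 M phosphate buffer pH 7.4 at 10:1 volumes. Buffer-phase absorbance read before mixing, then shaken 50 min and centrifuged at 2500 rpm for 35 min. Buffer absorbance read again; P = (Ai−Af)/Af × Vw/Vo.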

MCF7 = experiment: Antiproliferative activity against human MCF7 cells assessed as cell growth inhibition at 10 uM incubated for 48 hrs by sulforhodamine B assay relative to control; type: functional; outline: as §2
NCI-H522 = experiment: Antiproliferative activity against human NCI-H522 cells assessed as cell growth inhibition at 10 uM incubated for 48 hrs by sulforhodamine B assay relative to control; type: functional; outline: as §2
Malme-3M = experiment: Antiproliferative activity against human Malme-3M cells assessed as cell growth inhibition at 10 uM incubated for 48 hrs by sulforhodamine B assay relative to control; type: functional; outline: as §2
HOP-92 = experiment: Antiproliferative activity against human HOP-92 cells assessed as cell growth inhibition at 10 uM incubated for 48 hrs by sulforhodamine B assay relative to control; type: functional
Outline: (§3)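 NCI-60 one-dose prescreen at 10^-5 M. Cells grown in RPMI 1640 with 5% FBS and 2 mM glutamine, preincubated 24 h, then exposed 48 h at 37 °C. Adherent lines TCA-fixed, SRB-stained, A515 read. Growth percent relative to time-zero and control; negative values mean cell kill.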

OVCAR-8 = experiment: Antiproliferative activity against human OVCAR-8 cells assessed as cell growth inhibition at 10 uM incubated for 48 hrs by sulforhodamine B assay relative to control; type: functional; outline: as §2
SK-MEL-5 = experiment: Antiproliferative activity against human SK-MEL-5 cells assessed as cell growth inhibition at 10 uM incubated for 48 hrs by sulforhodamine B assay relative to control; type: functional; outline: as §2
SNB-19 = experiment: Antiproliferative activity against human SNB-19 cells assessed as cell growth inhibition at 10 uM incubated for 48 hrs by sulforhodamine B assay relative to control; type: functional; outline: as §2
MOLT-4 = experiment: Antiproliferative activity against human MOLT-4 cells assessed as cell growth inhibition at 10 uM incubated for 48 hrs by sulforhodamine B assay relative to control; type: functional; outline: as §2
M14 = experiment: Antiproliferative activity against human M14 cells assessed as cell growth inhibition at 10 uM incubated for 48 hrs by sulforhodamine B assay relative to control; type: functional; outline: as §2
UO-31 = experiment: Antiproliferative activity against human UO-31 cells assessed as cell growth inhibition at 10 uM incubated for 48 hrs by sulforhodamine B assay relative to control; type: functional; outline: as §2
IGROV-1 = experiment: Antiproliferative activity against human IGROV-1 cells assessed as cell growth inhibition at 10 uM incubated for 48 hrs by sulforhodamine B assay relative to control; type: functional; outline: as §2
U-251 = experiment: Antiproliferative activity against human U-251 cells assessed as cell growth inhibition at 10 uM incubated for 48 hrs by sulforhodamine B assay relative to control; type: functional; outline: as §2
KM12 = experiment: Antiproliferative activity against human KM12 cells assessed as cell growth inhibition at 10 uM incubated for 48 hrs by sulforhodamine B assay relative to control; type: functional; outline: as §2
NCI/ADR-RES = experiment: Antiproliferative activity against human NCI/ADR-RES cells assessed as cell growth inhibition at 10 uM incubated for 48 hrs by sulforhodamine B assay relative to control; type: functional; outline: as §2
HCT-15 = experiment: Antiproliferative activity against human HCT-15 cells assessed as cell growth inhibition at 10 uM incubated for 48 hrs by sulforhodamine B assay relative to control; type: functional; outline: as §3
SK-MEL-2 = experiment: Antiproliferative activity against human SK-MEL-2 cells assessed as cell growth inhibition at 10 uM incubated for 48 hrs by sulforhodamine B assay relative to control; type: functional; outline: as §2
MDA-MB-435 = experiment: Antiproliferative activity against human MDA-MB-435 cells assessed as cell growth inhibition at 10 uM incubated for 48 hrs by sulforhodamine B assay relative to control; type: functional; outline: as §2
UACC-62 = experiment: Antiproliferative activity against human UACC-62 cells assessed as cell growth inhibition at 10 uM incubated for 48 hrs by sulforhodamine B assay relative to control; type: functional; outline: as §2
HT-29 = experiment: Antiproliferative activity against human HT-29 cells assessed as cell growth inhibition at 10 uM incubated for 48 hrs by sulforhodamine B assay relative to control; type: functional; outline: as §2
LOX IMVI = experiment: Antiproliferative activity against human LOX IMVI cells assessed as cell growth inhibition at 10 uM incubated for 48 hrs by sulforhodamine B assay relative to control; type: functional; outline: as §2
HL-60 = experiment: Antiproliferative activity against human HL-60 cells assessed as cell growth inhibition at 10 uM incubated for 48 hrs by sulforhodamine B assay relative to control; type: functional; outline: as §3
SN12C = experiment: Antiproliferative activity against human SN12C cells assessed as cell growth inhibition at 10 uM incubated for 48 hrs by sulforhodamine B assay relative to control; type: functional; outline: as §2
ACHN = experiment: Antiproliferative activity against human ACHN cells assessed as cell growth inhibition at 10 uM incubated for 48 hrs by sulforhodamine B assay relative to control; type: functional; outline: as §1
MDA-MB-468 = experiment: Antiproliferative activity against human MDA-MB-468 cells assessed as cell growth inhibition at 10 uM incubated for 48 hrs by sulforhodamine B assay relative to control; type: functional; outline: as §2
SR = experiment: Antiproliferative activity against human SR cells assessed as cell growth inhibition at 10 uM incubated for 48 hrs by sulforhodamine B assay relative to control; type: functional; outline: as §2
MDA-MB-231 = experiment: Antiproliferative activity against human MDA-MB-231 cells assessed as cell growth inhibition at 10 uM incubated for 48 hrs by sulforhodamine B assay relative to control; type: functional; outline: as §2
PC-3 = experiment: Antiproliferative activity against human PC-3 cells assessed as cell growth inhibition at 10 uM incubated for 48 hrs by sulforhodamine B assay relative to control; type: functional; outline: as §2
NCI-H23 = experiment: Antiproliferative activity against human NCI-H23 cells assessed as cell growth inhibition at 10 uM incubated for 48 hrs by sulforhodamine B assay relative to control; type: functional; outline: as §2
SF-268 = experiment: Antiproliferative activity against human SF-268 cells assessed as cell growth inhibition at 10 uM incubated for 48 hrs by sulforhodamine B assay relative to control; type: functional; outline: as §2
SF-539 = experiment: Antiproliferative activity against human SF-539 cells assessed as cell growth inhibition at 10 uM incubated for 48 hrs by sulforhodamine B assay relative to control; type: functional; outline: as §2
HCT-116 = experiment: Antiproliferative activity against human HCT-116 cells assessed as cell growth inhibition at 10 uM incubated for 48 hrs by sulforhodamine B assay relative to control; type: functional; outline: as §3
NCI-H460 = experiment: Antiproliferative activity against human NCI-H460 cells assessed as cell growth inhibition at 10 uM incubated for 48 hrs by sulforhodamine B assay relative to control; type: functional; outline: as §2
HOP-62 = experiment: Antiproliferative activity against human HOP-62 cells assessed as cell growth inhibition at 10 uM incubated for 48 hrs by sulforhodamine B assay relative to control; type: functional; outline: as §3

SMILES: CC(=O)c1ccc(-c2cn3ccnc3c(-c3ccc4ncn(C5CCCCC5)c4c3)n2)cc1
- inhibition at 10 µM (CCRF-CEM): 1.1%
- inhibition at 10 µM (K562): 9.6%
- inhibition at 10 µM (NCI-H322M): 1.19%
- inhibition at 10 µM (Hs-578T): 6.34%
- inhibition at 10 µM (RPMI-8226): 20.8%
- inhibition at 10 µM (BT-549): 4.68%
- inhibition at 10 µM (T47D): 54.4%
- logD at 1.417 h [1]: 2.06
- inhibition at 10 µM (MCF7): 12%
- inhibition at 10 µM (NCI-H522): 10.4%
- inhibition at 10 µM (Malme-3M): 3.01%
- inhibition at 10 µM (HOP-92): 25%
- inhibition at 10 µM (OVCAR-8): 6.38%
- inhibition at 10 µM (SK-MEL-5): 24.8%
- inhibition at 10 µM (SNB-19): 3.96%
- inhibition at 10 µM (MOLT-4): 14.3%
- inhibition at 10 µM (M14): 3.43%
- inhibition at 10 µM (UO-31): 23.1%
- inhibition at 10 µM (IGROV-1): 19.1%
- inhibition at 10 µM (U-251): 3.02%
- inhibition at 10 µM (KM12): 11.7%
- inhibition at 10 µM (NCI/ADR-RES): 4.17%
- inhibition at 10 µM (HCT-15): 18.8%
- inhibition at 10 µM (SK-MEL-2): 0.58%
- inhibition at 10 µM (MDA-MB-435): 6%
- inhibition at 10 µM (UACC-62): 18.5%
- inhibition at 10 µM (HT-29): 9.2%
- inhibition at 10 µM (LOX IMVI): 14.5%
- inhibition at 10 µM (HL-60): 2.65%
- inhibition at 10 µM (SN12C): 6.33%
- inhibition at 10 µM (ACHN): 4.32%
- inhibition at 10 µM (MDA-MB-468): 0.73%
- inhibition at 10 µM (SR): 23.6%
- inhibition at 10 µM (MDA-MB-231): 7.65%
- inhibition at 10 µM (PC-3): 17.9%
- inhibition at 10 µM (NCI-H23): 8.6%
- inhibition at 10 µM (SF-268): 5.01%
- inhibition at 10 µM (SF-539): 2.82%
- inhibition at 10 µM (HCT-116): 15.8%
- inhibition at 10 µM (NCI-H460): 7.12%
- inhibition at 10 µM (HOP-62): 7.41%
